Reference: ChEMBL document CHEMBL2010753, “Free radical scavenging and antiproliferative properties of Biginelli adducts” (2012)
Values after ≈ are worked out from the molar mass of the structure shown. Active and inactive are the calls of the source. The rule behind the calls is not given here.

Assays:
Type in all cases: functional
[1] = Growth inhibition of human NCI-ADR-RES cells after 48 hrs by sulforhodamine B assay
HT-29 = experiment: Growth inhibition of human HT-29 cells after 48 hrs by sulforhodamine B assay; conditions: HT-29, 48 h
786-0 = experiment: Growth inhibition of human 786-0 cells after 48 hrs by sulforhodamine B assay; conditions: 786-0, 48 h
OVCAR-3 = experiment: Growth inhibition of human OVCAR3 cells after 48 hrs by sulforhodamine B assay; conditions: OVCAR-3, 48 h
[2] = Antioxidant activity assessed as scavenging of DPPH at 160 uM after 30 mins by spectrophotometry
U-251 = experiment: Growth inhibition of human U251 cells after 48 hrs by sulforhodamine B assay; conditions: U-251, 48 h
PC-3 = experiment: Growth inhibition of human PC3 cells after 48 hrs by sulforhodamine B assay; conditions: PC-3, 48 h
NCI-H460 = experiment: Growth inhibition of human NCI-H460 cells after 48 hrs by sulforhodamine B assay; conditions: NCI-H460, 48 h
[3] = Antioxidant activity assessed as concentration required for 50% DPPH scavenging activity after 30 mins by spectrophotometry
[4] = Antioxidant activity assessed as scavenging of DPPH at 24.2 uM up to 10 mins by spectrophotometry
How it was run: (§1)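 Kinetic run: reaction medium with 10 nmol DPPH radicals in ethanol and compound at the stated concentration, DPPH scavenging followed over time up to 10 min. Three independent experiments, each in triplicate.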

[5] = Antioxidant activity assessed as concentration required for 50% DPPH scavenging activity after 30 mins by spectrophotometry relative to monastrol
[6] = Antioxidant activity assessed as concentration required to scavenge 50% superoxide anions after 10 mins by spectrophotometry
[7] = Antioxidant activity assessed as scavenging of DPPH at 29.7 uM up to 10 mins by spectrophotometry; how it was run: as §1
[8] = Antioxidant activity assessed as scavenging of DPPH at 20.3 uM up to 10 mins by spectrophotometry; how it was run: as §1
[9] = Antioxidant activity assessed as scavenging of DPPH at 20.3 uM after 1 min by spectrophotometry relative to resveratrol
[10] = Antioxidant activity assessed as scavenging of superoxide anions after 10 mins by spectrophotometry
How it was run: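 Superoxide generated photochemically in 50 mM phosphate buffer pH 7.8 with 13 mM L-methionine, 75 μM nitroblue tetrazolium, 100 μM EDTA, 2 μM riboflavin. Compound at 0–200 μM (12.5–200 μM tested), fluorescent light 10 min at 25 °C; dark-kept mixtures as controls; read at 575 nm. Triplicates in three independent experiments.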

[11] = Antioxidant activity assessed as scavenging of DPPH at 34.4 uM up to 10 mins by spectrophotometry; how it was run: as §1

SMILES	GI50 (HT-29) [µg/mL]	GI50 (786-0) [µg/mL]	GI50 (OVCAR-3) [µg/mL]	GI50 (U-251) [µg/mL]	GI50 (PC-3) [µg/mL]	GI50 (NCI-H460) [µg/mL]	IC50 [3] [µM]	GI50 [1] [µg/mL]	Activity [2]	Activity [4] [pmol]	fold change (FC) [5]	Activity [6] [µM]	Activity [7] [pmol]	Activity [8] [pmol]	fold change (FC) [9]	Activity [10]	Activity [11]
CCOC(=O)C1=C(C)NC(=O)NC1C1CCCCC1 (centres undefined)	> 250	> 250	> 250	142 (≈ 533 µM)	> 250	> 250		> 250	inactive								
CCOC(=O)C1=C(C)NC(=S)NC1c1ccc(OC)cc1 (centres undefined)	30.6 (≈ 99.9 µM)	25.9 (≈ 84.5 µM)	0.99 (≈ 3.23 µM)	29 (≈ 94.7 µM)	5.5 (≈ 18 µM)	31.4 (≈ 102 µM)		3.2 (≈ 10.4 µM)	inactive								
CCOC(=O)C1=C(C)NC(=S)NC1c1ccc(O)c(OC)c1 (centres undefined)	34.9 (≈ 108 µM)	30 (≈ 93.1 µM)	11 (≈ 34.1 µM)	88.3 (≈ 274 µM)	72.6 (≈ 225 µM)	180 (≈ 560 µM)	104	59.7 (≈ 185 µM)	65%								
CCOC(=O)C1=C(C)NC(=S)NC1c1cc(OC)c(O)c(OC)c1 (centres undefined)	28.2 (≈ 80 µM)	13.4 (≈ 38 µM)	1.9 (≈ 5.39 µM)	0.77 (≈ 2.18 µM)	19 (≈ 53.9 µM)	65.6 (≈ 186 µM)	24.2	25 (≈ 70.9 µM)	Active	370	37	78					
CCOC(=O)C1=C(C)NC(=S)NC1c1ccc(O)c(O)c1 (centres undefined)	22.7 (≈ 73.6 µM)	28.3 (≈ 91.8 µM)	25 (≈ 81.1 µM)	26.5 (≈ 85.9 µM)	25 (≈ 81.1 µM)	31.7 (≈ 103 µM)	29.7	24.3 (≈ 78.8 µM)	Active		37		413				
COc1cccc2c1C(=O)c1c(O)c3c(c(O)c1C2=O)C[C@@](O)(C(=O)CO)C[C@@H]3O[C@H]1C[C@H](N)[C@H](O)[C@H](C)O1 [DOXORUBICIN]	0.27 (≈ 0.497 µM)	0.18 (≈ 0.331 µM)	0.27 (≈ 0.497 µM)	0.068 (≈ 0.125 µM)	0.24 (≈ 0.442 µM)	< 0.025		0.14 (≈ 0.258 µM)									
Oc1ccc(/C=C/c2cc(O)cc(O)c2)cc1									Active			121				Dose-dependent effect	Active
CCOC(=O)C1=C(C)NC(=S)NC1c1ccc(SC)cc1 (centres undefined)	17.2 (≈ 53.3 µM)	5.3 (≈ 16.4 µM)	8.5 (≈ 26.4 µM)	6 (≈ 18.6 µM)	23.6 (≈ 73.2 µM)	21.6 (≈ 67 µM)		35.7 (≈ 111 µM)	inactive								
CCOC(=O)C1=C(C)NC(=S)NC1C1CCCCC1 (centres undefined)	25.2 (≈ 89.2 µM)	4.2 (≈ 14.9 µM)	2.2 (≈ 7.79 µM)	25.2 (≈ 89.2 µM)	0.46 (≈ 1.63 µM)	3.5 (≈ 12.4 µM)		24.1 (≈ 85.3 µM)	inactive								
CCOC(=O)C1=C(C)NC(=S)NC1c1ccc2c(c1)OCO2 (centres undefined)	31.4 (≈ 98 µM)	27 (≈ 84.3 µM)	55.3 (≈ 173 µM)	25.9 (≈ 80.8 µM)	13.4 (≈ 41.8 µM)	27 (≈ 84.3 µM)		57.1 (≈ 178 µM)	inactive								
CCCC1NC(=S)NC(C)=C1C(=O)OCC (centres undefined)	50.4 (≈ 208 µM)	27.7 (≈ 114 µM)	38.1 (≈ 157 µM)	29.2 (≈ 120 µM)	42.4 (≈ 175 µM)	22.5 (≈ 92.8 µM)		40.3 (≈ 166 µM)	inactive								

Now from value to molecule, other results behind:

GI50 (HT-29) [µg/mL]	GI50 (786-0) [µg/mL]	GI50 (OVCAR-3) [µg/mL]	GI50 (U-251) [µg/mL]	GI50 (PC-3) [µg/mL]	GI50 (NCI-H460) [µg/mL]	IC50 [3] [µM]	SMILES	GI50 [1] [µg/mL]	Activity [2]	Activity [4] [pmol]	fold change (FC) [5]	Activity [6] [µM]	Activity [7] [pmol]	Activity [8] [pmol]	fold change (FC) [9]	Activity [10]	Activity [11]
25.3 (≈ 90.9 µM)	24.7 (≈ 88.8 µM)	27.1 (≈ 97.4 µM)	23.5 (≈ 84.4 µM)	3.1 (≈ 11.1 µM)	28.1 (≈ 101 µM)		CCOC(=O)C1=C(C)NC(=O)NC1c1ccc(F)cc1 (centres undefined)	3.6 (≈ 12.9 µM)	inactive								
28.3 (≈ 92.4 µM)	24.9 (≈ 81.3 µM)	1.3 (≈ 4.24 µM)	28.1 (≈ 91.7 µM)	10.2 (≈ 33.3 µM)	29.2 (≈ 95.3 µM)		CCOC(=O)C1=C(C)NC(=S)NC1c1cccc(OC)c1 (centres undefined)	25.6 (≈ 83.6 µM)	inactive								
28.7 (≈ 104 µM)	25.8 (≈ 93.4 µM)	27.3 (≈ 98.8 µM)	4.2 (≈ 15.2 µM)	136 (≈ 492 µM)	40.6 (≈ 147 µM)		CCOC(=O)C1=C(C)NC(=O)NC1c1ccc(O)cc1 (centres undefined)	3.2 (≈ 11.6 µM)	inactive								
29.6 (≈ 101 µM)	4 (≈ 13.7 µM)	14.4 (≈ 49.3 µM)	24 (≈ 82.1 µM)	5.6 (≈ 19.2 µM)	10.6 (≈ 36.3 µM)		CCOC(=O)C1=C(C)NC(=S)N[C@H]1c1cccc(O)c1 [S-MENASTROL]	22.2 (≈ 75.9 µM)	inactive								
37.8 (≈ 129 µM)	20.7 (≈ 70.8 µM)	1.6 (≈ 5.47 µM)	0.25 (≈ 0.855 µM)	18.2 (≈ 62.3 µM)	34 (≈ 116 µM)	20.3	CCOC(=O)C1=C(C)NC(=O)NC1c1ccc(O)c(O)c1 (centres undefined)	2.1 (≈ 7.18 µM)	Active		37	33		488	2		
28.3 (≈ 97.5 µM)	24.8 (≈ 85.4 µM)	8 (≈ 27.6 µM)	11.6 (≈ 40 µM)	26.5 (≈ 91.3 µM)	> 250		CCOC(=O)C1=C(C)NC(=O)NC1c1ccc(OC)cc1 (centres undefined)	5.7 (≈ 19.6 µM)	inactive								
29.9 (≈ 98.3 µM)	26.3 (≈ 86.4 µM)	32.4 (≈ 106 µM)	34.9 (≈ 115 µM)	83.1 (≈ 273 µM)	48.9 (≈ 161 µM)		CCOC(=O)C1=C(C)NC(=O)NC1c1ccc2c(c1)OCO2 (centres undefined)	15.5 (≈ 50.9 µM)	inactive								
28.1 (≈ 91.7 µM)	17.5 (≈ 57.1 µM)	1.7 (≈ 5.55 µM)	4.5 (≈ 14.7 µM)	46.3 (≈ 151 µM)	126 (≈ 410 µM)	105	CCOC(=O)C1=C(C)NC(=O)NC1c1ccc(O)c(OC)c1 (centres undefined)	0.25 (≈ 0.816 µM)	65%								
29.8 (≈ 108 µM)	27.7 (≈ 100 µM)	27.7 (≈ 100 µM)	26.6 (≈ 96.3 µM)	42.2 (≈ 153 µM)	28 (≈ 101 µM)		CCOC(=O)C1=C(C)NC(=S)NC1c1ccccc1 (centres undefined)	27.4 (≈ 99.1 µM)	inactive								
10.2 (≈ 33.3 µM)	2.5 (≈ 8.16 µM)	10 (≈ 32.6 µM)	8 (≈ 26.1 µM)	9.5 (≈ 31 µM)	3.6 (≈ 11.7 µM)		CCOC(=O)C1=C(C)NC(=O)NC1c1ccc(SC)cc1 (centres undefined)	2.7 (≈ 8.81 µM)	inactive								
> 250	27.5 (≈ 94.1 µM)	37.7 (≈ 129 µM)	77.2 (≈ 264 µM)	47.6 (≈ 163 µM)	> 250		CCOC(=O)C1=C(C)NC(=S)NC1c1ccc(O)cc1 (centres undefined)	83.6 (≈ 286 µM)	inactive								
26.5 (≈ 90 µM)	24.5 (≈ 83.2 µM)	24.7 (≈ 83.9 µM)	28.3 (≈ 96.1 µM)	1.7 (≈ 5.78 µM)	14.2 (≈ 48.2 µM)		CCOC(=O)C1=C(C)NC(=S)NC1c1ccc(F)cc1 (centres undefined)	26.1 (≈ 88.7 µM)	inactive								
> 250	> 250	> 250	> 250	> 250	28.9 (≈ 111 µM)		CCOC(=O)C1=C(C)NC(=O)NC1c1ccccc1 (centres undefined)	> 250	inactive								
27.1 (≈ 98.1 µM)	26.3 (≈ 95.2 µM)	6 (≈ 21.7 µM)	5.1 (≈ 18.5 µM)	34.7 (≈ 126 µM)	42 (≈ 152 µM)		CCOC(=O)C1=C(C)NC(=O)NC1c1cccc(O)c1 (centres undefined)	11.7 (≈ 42.3 µM)	inactive								
